From paper PMC9201701 (RSC Advances, 2022)
Entries after “also recorded” stand apart in the source; their conditions may differ.

Columns and labels:
[1] = test system: Pythium insidiosum; settings: compared with amphotericin-B standard; cited from earlier work
[2] = test system: HT-29; assay: MTT cytotoxicity assay, HT-29; format: cell-based, human; settings: for Cytotoxicity IC50, HT-29: 72 hours, MTT assay; for IC50: Homo sapiens, HT-29, 72 h, read-out: Cytotoxicity IC50, HT-29
[3] = test system: HCT-116; assay: MTT cytotoxicity assay, HCT-116; format: cell-based, human; settings: for Cytotoxicity IC50, HCT-116: 72 hours, MTT assay; for IC50: Homo sapiens, HCT-116, 72 h, read-out: Cytotoxicity IC50, HCT-116
[4] = MTT cytotoxicity assay, vero cells; format: cell-based, African Green Monkey; settings: African green monkey, Vero cells (normal kidney cells)
[5] = test system: MCF-7; assay: MTT cytotoxicity assay, MCF-7; format: cell-based, human; settings: for Cytotoxicity IC50, MCF-7: 72 hours, MTT assay; for IC50: Homo sapiens, MCF7, 72 h, read-out: Cytotoxicity IC50, MCF-7
[6] = test system: HCT-116, HT-29, MCF-7 and vero cell lines; assay: MTT cytotoxicity assay, stated over all four cell lines; format: cell-based; settings: for IC50: read-out: IC50 range over all cell lines; for Cytotoxicity against all tested cell lines, in words: HCT-116, HT-29, MCF-7 and vero cells
Outline: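 Cells grown in RPMI 1640 with 10% FBS, penicillin and streptomycin at 37 °C, 5% CO2. Solvent controls got 1:1 DMSO/EtOH. After exposure, medium replaced with fresh medium containing MTT (0.5 mg mL−1 in PBS) for 2 h. […] Viability % = sample/control (A550−A655) × 100. Four replicates.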

[7] = test system: vero cells; assay: MTT cytotoxicity assay, vero cells; format: cell-based, African Green Monkey; settings: for Cytotoxicity IC50, Vero cell: 72 hours, MTT assay
[8] = test system: KB; settings: read-out: Cytotoxicity IC50, KB; cited from earlier work
[9] = test system: HeLa; settings: read-out: Cytotoxicity IC50, HeLa; cited from earlier work
[10] = test system: MRC-5; settings: read-out: Cytotoxicity IC50, MRC-5; cited from earlier work
[11] = test system: HepG2 cell line; settings: read-out: Cytotoxicity IC50, HepG2 cell line; cited from earlier work
[12] = test system: HeLa cells; settings: read-out: Cytotoxicity IC50, HeLa cells; ref 9 (Posri et al., 2021); cited from earlier work

Molecule	Cytotoxicity IC50, HT-29 [2]	IC50 at 72 h [4] [µM]	IC50 [2] [µM]	IC50 [3] [µM]	IC50 [6] [µM]	IC50 [5] [µM]	other results
COc1ccc(C2COc3cc(O)ccc3C2)c(O)c1 (single isomer, unassigned; (-)) [(−)-vestitol]	–	–	–	–	–	–	Antifungal activity against Pythium insidiosum [1]: strongest antifungal activity
COc1cc(-c2coc3cc(OC(C)=O)cc(O)c3c2=O)c(OC)cc1OC(C)=O [Compound 3, 7,4′-Diacetoxy-5-hydroxy-2′,5′-dimethoxyisoflavone]	Inactive	112 ± 12.3	–	–	–	–	Cytotoxicity IC50, HCT-116 [3]: Inactive; Cytotoxicity IC50, MCF-7 [5]: Inactive
COc1cc(C2COc3cc(O)cc(O)c3C2=O)c(OC)cc1O (stereo not drawn) [Compound 8, 5,7,4′-Trihydroxy-2′,5′-dimethoxyisoflavanone]	–	93.6 ± 10.2	69.9 ± 6.47	92.7 ± 1.84	69 to 147	148 ± 1.96	–
COc1cc(O)c2c(c1)OCC(c1cc(OC)c(OC)cc1OC)C2=NO (stereo not drawn) [Compound 15, 5-Hydroxy-7,2′,4′,5′-tetramethoxyisoflavanone oxime]	–	29.8 ± 4.85	38.6 ± 2.77	26.4 ± 0.05	26 to 38	28.9 ± 3.94	–
COc1cc(OC)c2c(c1)OCC(c1cc(OC)c(OC)cc1OC)C2=O (stereo not drawn) [Compound 10, 5,7,2′,4′,5′-Pentamethoxyisoflavanone]	Inactive	116 ± 20.2	–	30.3 ± 1.15	–	73.8 ± 0.77	Cytotoxicity against normal cells (vero cell line), in words ([7]; vero cell line): weak cytotoxicity; also recorded: weak activity
5-Hydroxy-7,4′-dimesyl-2′,5′-dimethoxyisoflavone [Compound 2]	Inactive	–	–	–	–	–	Cytotoxicity IC50, HCT-116 [3]: Inactive; Cytotoxicity IC50, Vero cell [7]: Inactive; Cytotoxicity IC50, MCF-7 [5]: Inactive
COc1cc(-c2coc3cc(O)cc(O)c3c2=O)c(OC)cc1O [Compound 1, Olibergin A]	–	88.8 ± 4.33	32.2 ± 1.73	79.2 ± 4.78	–	72.1 ± 1.12	IC50 [8]: 48.1 µM; IC50 [9]: 59.8 µM; Cytotoxicity against all tested cell lines, in words [6]: weak activity; IC50 [10]: 25 µM
COc1cc(OC)c2c(=O)c(-c3cc(OC)c(OC)cc3OC)coc2c1 [Compound 6, 5,7,2′,4′,5′-Pentamethoxyisoflavone]	–	> 269	154 ± 12.1	178 ± 2.23	–	98.5 ± 15.4	Cytotoxicity against all tested cell lines, in words [6]: weak activity
C=C(C)[C@H]1Cc2c(ccc3c2O[C@@H]2COc4cc(OC)c(OC)cc4[C@]2(O)C3=O)O1 [(−)-12α-hydroxyrotenone]	–	–	–	–	–	–	IC50 [11]: 18 ± 1.51 µM
COc1cc(O)c2c(c1)OCC(c1cc(OC)c(OC)cc1OC)C2=O (stereo not drawn) [Compound 9, 5-Hydroxy-7,2′,4′,5′-tetramethoxyisoflavanone]	–	33.5 ± 1.25	19.2 ± 1.86	37.1 ± 1.28	19 to 37	31 ± 1.89	–
CC(C)=CCC/C(C)=C/Cc1c(O)ccc2c1OC[C@H]1c3cc4c(cc3O[C@@H]21)OCO4 [R,R-Velucarpin A]	–	–	–	–	–	–	IC50 [12]: 10.9 ± 0.42 µM
COc1cc(O)c2c(c1)OCC(c1cc(OC)c(OC)cc1OC)C2=NN (stereo not drawn) [Compound 14, 5-Hydroxy-7,2′,4′,5′-tetramethoxyisoflavanone hydrazone]	Inactive	–	–	–	–	–	Cytotoxicity IC50, HCT-116 [3]: Inactive; Cytotoxicity against all tested cell lines, in words [6]: inactive; Cytotoxicity IC50, Vero cell [7]: Inactive; Cytotoxicity IC50, MCF-7 [5]: Inactive
COc1cc(OC)c2c(c1)OCC(c1cc(OC)c(OC)cc1OC)C2 (stereo not drawn) [Compound 11, 5,7,2′,4′,5′-Pentamethoxyisoflavan]	–	31.1 ± 4.99	29.38 ± 0.08	28.9 ± 3.19	19 to 37	21.1 ± 2.61	–
COc1cc(O)c2c(=O)c(-c3cc(OC)c(OC)cc3OC)coc2c1 [Compound 5, 5-Hydroxy-7,2′,4′,5′-tetramethoxyisoflavone]	–	13.5 ± 0.84	10.8 ± 1.65	19 ± 0.7	10 to 19	12.5 ± 0.7	–
7,4′-Dibutoxy-5-hydroxy-2′,5′-dimethoxyisoflavone [Compound 4]	Inactive	–	–	–	–	–	Cytotoxicity IC50, HCT-116 [3]: Inactive; Cytotoxicity IC50, Vero cell [7]: Inactive; Cytotoxicity IC50, MCF-7 [5]: Inactive
